Values after ≈ are worked out from the molar mass of the structure shown. Active and inactive are the calls of the source. No cut-off for these calls is given here.
Experiments:
HCT-8 [1] = assay: Cytotoxicity against human HCT8 cells after 3 days by SRB assay; type: functional; conditions: HCT-8, 72 h, read-out: ED50 (the source's name)
How it was run: (§1)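 Tumour lines kept in RPMI-1640 with 25 mM HEPES, 0.25% sodium bicarbonate, 10% FBS and 100 µg/mL kanamycin. Freshly trypsinized cells were seeded at 1500-7500 per well with compound from DMSO-diluted stock. After 3 days, attached cells were fixed with cold 50% TCA, stained with 0.4% SRB, and the bound dye was solubilized and read at 562 nm. ED50 is the concentration giving 50% growth reduction.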

KB = assay: Cytotoxicity against human KB cells after 3 days by SRB assay; type: functional; conditions: 72 h, read-out: ED50 (the source's name); how it was run: as §1
[2] = Cytotoxicity against human KBVIN cells after 3 days by SRB assay; type: functional; conditions: 72 h, read-out: ED50 (the source's name)
How it was run: (§2)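 Freshly trypsinized cells from T-25 stock cultures were seeded at 1500-7500 cells/well with compound added from DMSO-diluted stock. The medium was RPMI-1640 with 25 mM HEPES, 0.25% sodium bicarbonate, 10% FBS and 100 µg/mL kanamycin. After 3 days, attached cells were fixed with cold 50% TCA, stained with 0.4% SRB, and the bound dye solubilized and read at 562 nm. ED50 is the concentration giving 50% growth reduction.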

[3] = Cytotoxicity against human U87MG cells after 3 days by SRB assay; type: functional, U-87MG ATCC; conditions: U-87 MG, 72 h, read-out: ED50 (the source's name); how it was run: as §2
PC-3 = assay: Cytotoxicity against human PC3 cells after 3 days by SRB assay; type: functional; conditions: PC-3, 72 h, read-out: ED50 (the source's name); how it was run: as §1
1A9 [4] = assay: Cytotoxicity against human 1A9 cells after 3 days by SRB assay; type: functional; conditions: 1A9, 72 h, read-out: ED50 (the source's name); how it was run: as §1
1A9/ptx-10 [5] = assay: Cytotoxicity against human 1A9/PTX10 cells after 3 days by SRB assay; type: functional; conditions: 1A9/ptx-10, 72 h, read-out: ED50 (the source's name); how it was run: as §1
1A9 [6] = assay: Cytotoxicity against human 1A9 cells after 6 days by SRB assay; type: functional; conditions: 1A9, 144 h, read-out: ED50 (the source's name)
How it was run: (§3)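 Cells were grown in RPMI-1640 supplemented with 25 mM HEPES, 0.25% sodium bicarbonate, 10% FBS and 100 µg/mL kanamycin. Freshly trypsinized cells were plated at 1500-7500 per well with compound from DMSO-diluted stock over a 6-day assay period. Cells were fixed with cold 50% TCA and stained with 0.4% SRB, and the solubilized dye was read at 562 nm. ED50 is the concentration reducing growth by 50%.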

1A9/ptx-10 [7] = assay: Cytotoxicity against human 1A9/PTX10 cells after 6 days by SRB assay; type: functional; conditions: 1A9/ptx-10, 144 h, read-out: ED50 (the source's name); how it was run: as §3
A549 = assay: Cytotoxicity against human A549 cells after 3 days by SRB assay; type: functional; conditions: A549, 72 h, read-out: ED50 (the source's name); how it was run: as §1
MCF7 = assay: Cytotoxicity against human MCF7 cells after 3 days by SRB assay; type: functional; conditions: MCF7, 72 h, read-out: ED50 (the source's name); how it was run: as §1
KBVIN = assay: Cytotoxicity against human KBVIN cells at 20 ug/ml after 3 days by SRB assay; type: functional, cell-based
U-87MG ATCC = assay: Cytotoxicity against human U87MG cells at 20 ug/ml after 3 days by SRB assay; type: functional, cell-based
HCT-8 [8] = assay: Cytotoxicity against human HCT8 cells at 20 ug/ml after 3 days by SRB assay; type: functional, cell-based
1A9 [9] = assay: Cytotoxicity against human 1A9 cells at 20 ug/ml after 6 days by SRB assay; type: functional, cell-based

Work on `COC(=O)[C@]1(C)CC[C@]2(C)CC[C@]3(C)C4=CC(=O)c5c(cc(O)c(O)c5C)[C@]4(C)CC[C@@]3(C)[C@@H]2C1` yielded an EC50 (HCT-8 [1]) of 14.1 µg/mL (≈ 29.3 µM), an EC50 (KB) of 14.5 µg/mL (≈ 30.2 µM) and an EC50 [2] of 16.6 µg/mL (≈ 34.5 µM). For the same compound, the EC50 [3] was > 20 µg/mL, the EC50 (PC-3) was > 20 µg/mL and the EC50 (1A9 [4]) was 11.7 µg/mL (≈ 24.3 µM). It also gave an EC50 (1A9/ptx-10 [5]) of 12.4 µg/mL (≈ 25.8 µM), an EC50 (1A9 [6]) of 10.7 µg/mL (≈ 22.3 µM) and an EC50 (1A9/ptx-10 [7]) of 7.1 µg/mL (≈ 14.8 µM). It also gave an EC50 (A549) of 16.4 µg/mL (≈ 34.1 µM) and an EC50 (MCF7) of 12.8 µg/mL (≈ 26.6 µM).
In the case of `CC1(C)CC[C@]2(C)CC[C@]3(C)C(=CC[C@@H]4[C@@]5(C)CC[C@H](O)C(C)(C)C5C(=O)C[C@]43C)[C@H]2C1` (some centres undefined), the EC50 (HCT-8 [1]) is reported as 13.7 µg/mL (≈ 31.1 µM), the EC50 (KB) is reported as 13 µg/mL (≈ 29.5 µM) and the EC50 [2] is reported as 14.7 µg/mL (≈ 33.4 µM). The EC50 [3] was 6.7 µg/mL (≈ 15.2 µM), the EC50 (PC-3) was 15.1 µg/mL (≈ 34.3 µM) and the EC50 (1A9 [4]) was 11.4 µg/mL (≈ 25.9 µM). The EC50 (1A9/ptx-10 [5]) was 11 µg/mL (≈ 25 µM), the EC50 (1A9 [6]) was 11.3 µg/mL (≈ 25.6 µM) and the EC50 (1A9/ptx-10 [7]) was 11.2 µg/mL (≈ 25.4 µM). For the same compound, the EC50 (A549) was 13.3 µg/mL (≈ 30.2 µM) and the EC50 (MCF7) was 14.6 µg/mL (≈ 33.1 µM).
With `CC[C@H](CC[C@@H](C)[C@H]1CC[C@H]2[C@@H]3CC=C4C[C@@H](O)CC[C@]4(C)[C@H]3CC[C@]12C)C(C)C` [BETA-SITOSTEROL] the EC50 (HCT-8 [1]) was > 20 µg/mL, the EC50 (KB) was > 20 µg/mL and the EC50 [2] was > 20 µg/mL. The EC50 [3] was > 20 µg/mL, the EC50 (PC-3) was > 20 µg/mL and the EC50 (1A9 [4]) was 16.8 µg/mL (≈ 40.5 µM). It also gave an EC50 (1A9/ptx-10 [5]) of 20 µg/mL (≈ 48.2 µM), an EC50 (1A9 [6]) of 10.6 µg/mL (≈ 25.6 µM) and an EC50 (1A9/ptx-10 [7]) of 9.5 µg/mL (≈ 22.9 µM). For the same compound, the EC50 (A549) was > 20 µg/mL and the EC50 (MCF7) was > 20 µg/mL.
Work on `CC1=C(O)C(=O)C=C2C1=CC=C1[C@@]2(C)CC[C@@]2(C)[C@@H]3C[C@](C)(C(=O)O)CC[C@]3(C)CC[C@]12C` [CELASTROL] yielded an EC50 (HCT-8 [1]) of 0.23 µg/mL (≈ 0.51 µM), an EC50 (KB) of 0.2 µg/mL (≈ 0.444 µM) and an EC50 [2] of 0.34 µg/mL (≈ 0.755 µM). The EC50 [3] was 0.22 µg/mL (≈ 0.488 µM), the EC50 (PC-3) was 0.27 µg/mL (≈ 0.599 µM) and the EC50 (1A9 [4]) was 0.091 µg/mL (≈ 0.202 µM). For the same compound, the EC50 (1A9/ptx-10 [5]) was 0.1 µg/mL (≈ 0.222 µM), the EC50 (1A9 [6]) was 0.11 µg/mL (≈ 0.244 µM) and the EC50 (1A9/ptx-10 [7]) was 0.11 µg/mL (≈ 0.244 µM). For the same compound, the EC50 (A549) was 0.25 µg/mL (≈ 0.555 µM) and the EC50 (MCF7) was 0.21 µg/mL (≈ 0.466 µM).
`CC(=O)O[C@H]1C(=O)[C@@]2(C)[C@H]([C@H](OC(=O)c3ccccc3)[C@]3(O)C[C@H](OC(=O)[C@H](O)[C@@H](NC(=O)c4ccccc4)c4ccccc4)C(C)=C1C3(C)C)[C@]1(OC(C)=O)CO[C@@H]1C[C@@H]2O` [PACLITAXEL] showed an EC50 (HCT-8 [1]) of 0.011 µg/mL (≈ 0.0129 µM), an EC50 (KB) of 0.001 µg/mL (≈ 0.00117 µM) and an EC50 (1A9 [4]) of 0.002 µg/mL (≈ 0.00234 µM). The EC50 (1A9 [6]) was 0.041 µg/mL (≈ 0.048 µM) and the EC50 (A549) was 0.005 µg/mL (≈ 0.00586 µM).
`COC(=O)[C@]1(C)CC[C@]2(C)CC[C@]3(C)C4=CC=C5C(=CC(=O)C(O)=C5C)[C@]4(C)CC[C@@]3(C)[C@@H]2C1` [PRISTIMERIN] gave an EC50 (HCT-8 [1]) of 0.15 µg/mL (≈ 0.323 µM), an EC50 (KB) of 0.1 µg/mL (≈ 0.215 µM) and an EC50 [2] of 0.29 µg/mL (≈ 0.624 µM). It also gave an EC50 [3] of 0.17 µg/mL (≈ 0.366 µM), an EC50 (PC-3) of 0.23 µg/mL (≈ 0.495 µM) and an EC50 (1A9 [4]) of 0.1 µg/mL (≈ 0.215 µM). It also gave an EC50 (1A9/ptx-10 [5]) of 0.11 µg/mL (≈ 0.237 µM), an EC50 (1A9 [6]) of 0.11 µg/mL (≈ 0.237 µM) and an EC50 (1A9/ptx-10 [7]) of 0.076 µg/mL (≈ 0.164 µM). The EC50 (A549) was 0.31 µg/mL (≈ 0.667 µM) and the EC50 (MCF7) was 0.14 µg/mL (≈ 0.301 µM).
In the case of `CC(=O)O[C@H]1[C@@H]2[C@@H](OC(=O)c3ccc(=O)n(C)c3)[C@@]3(OC2(C)C)[C@@](C)([C@@H](OC(C)=O)CC[C@]3(C)O)[C@H]1OC(=O)c1ccccc1` [REISSANTIN A], the EC50 (HCT-8 [1]) is reported as > 20 µg/mL, the EC50 (KB) is reported as > 20 µg/mL and the EC50 (PC-3) is reported as > 20 µg/mL. The EC50 (1A9 [4]) was > 20 µg/mL, the EC50 (1A9/ptx-10 [5]) was > 20 µg/mL and the EC50 (1A9 [6]) was > 20 µg/mL. The EC50 (1A9/ptx-10 [7]) was > 20 µg/mL, the Activity (KBVIN) was “inactive” and the Activity (U-87MG ATCC) was “inactive”. The EC50 (A549) was > 20 µg/mL and the EC50 (MCF7) was > 20 µg/mL.
In the case of `CC(=O)O[C@H]1[C@@H]2[C@@H](OC(=O)c3ccc(=O)n(C)c3)[C@@]3(OC2(C)C)[C@](C)([C@H]1OC(=O)c1ccccc1)[C@@H](OC(C)=O)[C@@H](OC(=O)c1ccccc1)C[C@]3(C)O` [REISSANTIN B], the EC50 (HCT-8 [1]) is reported as > 20 µg/mL, the EC50 (KB) is reported as 11.7 µg/mL (≈ 15.7 µM) and the EC50 [2] is reported as 17.1 µg/mL (≈ 22.9 µM). For the same compound, the EC50 [3] was > 20 µg/mL, the EC50 (PC-3) was > 20 µg/mL and the EC50 (1A9 [4]) was 17.1 µg/mL (≈ 22.9 µM). For the same compound, the EC50 (1A9/ptx-10 [5]) was > 20 µg/mL, the EC50 (1A9 [6]) was 13.7 µg/mL (≈ 18.4 µM) and the EC50 (1A9/ptx-10 [7]) was 15.3 µg/mL (≈ 20.5 µM). The EC50 (A549) was 15.3 µg/mL (≈ 20.5 µM) and the EC50 (MCF7) was > 20 µg/mL.
With `CC(=O)O[C@H]1CC[C@](C)(O)[C@]23OC(C)(C)[C@H]([C@H](O)[C@H](OC(=O)c4ccccc4)[C@]12C)[C@H]3O` [REISSANTIN D] the EC50 (KB) was > 20 µg/mL, the EC50 (PC-3) was > 20 µg/mL and the EC50 (1A9 [4]) was > 20 µg/mL. For the same compound, the EC50 (1A9/ptx-10 [5]) was > 20 µg/mL, the EC50 (1A9 [6]) was > 20 µg/mL and the EC50 (1A9/ptx-10 [7]) was > 20 µg/mL. The Activity (HCT-8 [8]) was “inactive”, the Activity (KBVIN) was “inactive” and the Activity (U-87MG ATCC) was “inactive”. The EC50 (A549) was > 20 µg/mL and the EC50 (MCF7) was 16.2 µg/mL (≈ 36.1 µM).
For `CC(=O)O[C@H]1[C@@H]2[C@@H](O)[C@@]3(OC2(C)C)[C@@](C)([C@@H](OC(C)=O)CC[C@]3(C)O)[C@H]1OC(=O)c1ccccc1` [REISSANTIN E], the EC50 (HCT-8 [1]) was > 20 µg/mL, the EC50 (KB) was 14.4 µg/mL (≈ 29.4 µM) and the EC50 [2] was 16.5 µg/mL (≈ 33.6 µM). The EC50 (PC-3) was > 20 µg/mL, the EC50 (1A9 [4]) was > 20 µg/mL and the EC50 (1A9/ptx-10 [5]) was > 20 µg/mL. For the same compound, the EC50 (1A9/ptx-10 [7]) was > 20 µg/mL, the Activity (U-87MG ATCC) was “inactive” and the Activity (1A9 [9]) was “inactive”. For the same compound, the EC50 (A549) was > 20 µg/mL and the EC50 (MCF7) was > 20 µg/mL.

Source: ChEMBL document CHEMBL1147243, “Antitumor agents. 228. five new agarofurans, Reissantins A-E, and cytotoxic principles from Reissantia buchananii” (2003)
